Assay results from ChEMBL document CHEMBL4610092, “Cytotoxic Nitrogenated Azaphilones from the Deep-Sea-Derived Fungus Chaetomium globosum MP4-S01-7” (J Nat Prod, 2020).
pIC50: −log10 of the molar value.

Key:
MGC-803 [1] = assay: Cytotoxicity against human MGC803 cells assessed as reduction in cell viability measured after 72 hrs by CCK8 assay; type: functional, cell-based; conditions: MGC-803, 72 h
Outline: (§1)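 MGC803 or AGS cells (RPMI 1640, 10% FBS, 5% CO₂, 37 °C) plated at 3 × 10³ per well overnight, then exposed to 0.1–10 μM for 72 h. Viability was read by CCK8 absorbance at 450 nm, and IC₅₀ was calculated from the concentration series.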

AGS [2] = assay: Cytotoxicity against human AGS cells assessed as reduction in cell viability measured after 72 hrs by CCK8 assay; type: functional, cell-based; outline: as §1
MGC-803 [3] = assay: Cell cycle arrest in human MGC803 cells assessed as accumulation at S-phase at 0.5 uM measured after 24 hrs by propidium iodide staining based flow cytometry (reference value: 33%); type: functional
MGC-803 [4] = assay: Induction of apoptosis in human MGC803 cells assessed as necrotic cells at 0.2 uM measured after 48 hrs FITC-A/PE-A staining based flow cytometry (reference value: 0.9 to 2.18%); type: functional
MGC-803 [5] = assay: Induction of apoptosis in human MGC803 cells measured after 48 hrs FITC-A/PE-A staining based flow cytometry; type: functional, cell-based
AGS [6] = assay: Induction of apoptosis in human AGS cells assessed as viable cells at 5 uM measured after 48 hrs FITC-A/PE-A staining based flow cytometry (reference value: 92.05 to 93.85%); type: functional; conditions: read-out: Activity
MGC-803 [7] = assay: Induction of apoptosis in human MGC803 cells assessed as viable cells at 0.5 uM measured after 48 hrs FITC-A/PE-A staining based flow cytometry (reference value: 94.89 to 96.41%); type: functional; conditions: MGC-803, 48 h, read-out: Activity
MGC-803 [8] = assay: Cell cycle arrest in human MGC803 cells assessed as accumulation at G2/M-phase at 0.2 uM measured after 24 hrs by propidium iodide staining based flow cytometry (reference value: 22%); type: functional
AGS [9] = assay: Induction of apoptosis in human AGS cells assessed as late apoptotic cells at 0.2 uM measured after 48 hrs FITC-A/PE-A staining based flow cytometry (reference value: 1.89 to 3.49%); type: functional
MGC-803 [10] = assay: Cell cycle arrest in human MGC803 cells assessed as increase in accumulation at G1-phase measured after 24 hrs by propidium iodide staining based flow cytometry; type: functional
AGS [11] = assay: Induction of apoptosis in human AGS cells assessed as necrotic cells at 1 uM measured after 48 hrs FITC-A/PE-A staining based flow cytometry (reference value: 1.35 to 2.69%); type: functional
MGC-803 [12] = assay: Induction of apoptosis in human MGC803 cells assessed as late apoptotic cells at 1 uM measured after 48 hrs FITC-A/PE-A staining based flow cytometry (reference value: 0.67 to 0.82%); type: functional
AGS [13] = assay: Induction of apoptosis in human AGS cells assessed as viable cells at 0.5 uM measured after 48 hrs FITC-A/PE-A staining based flow cytometry (reference value: 92.05 to 93.85%); type: functional; conditions: read-out: Activity
MGC-803 [14] = assay: Cell cycle arrest in human MGC803 cells assessed as accumulation at G1-phase at 0.2 uM measured after 24 hrs by propidium iodide staining based flow cytometry (reference value: 45%); type: functional
MGC-803 [15] = assay: Cell cycle arrest in human MGC803 cells assessed as accumulation at G1-phase at 0.5 uM measured after 24 hrs by propidium iodide staining based flow cytometry (reference value: 45%); type: functional
MGC-803 [16] = assay: Induction of apoptosis in human MGC803 cells assessed as viable cells at 5 uM measured after 48 hrs FITC-A/PE-A staining based flow cytometry (reference value: 94.89 to 96.41%); type: functional; conditions: MGC-803, 48 h, read-out: Activity
MGC-803 [17] = assay: Induction of apoptosis in human MGC803 cells assessed as early apoptotic cells at 0.2 uM measured after 48 hrs FITC-A/PE-A staining based flow cytometry (reference value: 0.59 to 3.54%); type: functional
MGC-803 [18] = assay: Induction of apoptosis in human MGC803 cells assessed as necrotic cells at 1 uM measured after 48 hrs FITC-A/PE-A staining based flow cytometry (reference value: 0.9 to 2.18%); type: functional
MGC-803 [19] = assay: Induction of apoptosis in human MGC803 cells assessed as necrotic cells at 0.5 uM measured after 48 hrs FITC-A/PE-A staining based flow cytometry (reference value: 0.9 to 2.18%); type: functional
MGC-803 [20] = assay: Cell cycle arrest in human MGC803 cells assessed as accumulation at S-phase at 1 uM measured after 24 hrs by propidium iodide staining based flow cytometry (reference value: 33%); type: functional
MGC-803 [21] = assay: Cell cycle arrest in human MGC803 cells assessed as accumulation at G2/M-phase at 0.5 uM measured after 24 hrs by propidium iodide staining based flow cytometry (reference value: 22%); type: functional
AGS [22] = assay: Induction of apoptosis in human AGS cells assessed as necrotic cells at 0.2 uM measured after 48 hrs FITC-A/PE-A staining based flow cytometry (reference value: 1.35 to 2.69%); type: functional
MGC-803 [23] = assay: Induction of apoptosis in human MGC803 cells assessed as necrotic cells at 5 uM measured after 48 hrs FITC-A/PE-A staining based flow cytometry (reference value: 0.9 to 2.18%); type: functional
AGS [24] = assay: Induction of apoptosis in human AGS cells assessed as late apoptotic cells at 1 uM measured after 48 hrs FITC-A/PE-A staining based flow cytometry (reference value: 1.89 to 3.49%); type: functional
AGS [25] = assay: Induction of apoptosis in human AGS cells assessed as viable cells at 0.2 uM measured after 48 hrs FITC-A/PE-A staining based flow cytometry (reference value: 92.05 to 93.85%); type: functional; conditions: read-out: Activity
AGS [26] = assay: Induction of apoptosis in human AGS cells assessed as necrotic cells at 0.5 uM measured after 48 hrs FITC-A/PE-A staining based flow cytometry (reference value: 1.35 to 2.69%); type: functional
AGS [27] = assay: Induction of apoptosis in human AGS cells assessed as early apoptotic cells at 1 uM measured after 48 hrs FITC-A/PE-A staining based flow cytometry (reference value: 1.77 to 2.91%); type: functional
MGC-803 [28] = assay: Cell cycle arrest in human MGC803 cells assessed as accumulation at S-phase at 0.2 uM measured after 24 hrs by propidium iodide staining based flow cytometry (reference value: 33%); type: functional
AGS [29] = assay: Induction of apoptosis in human AGS cells assessed as late apoptotic cells at 5 uM measured after 48 hrs FITC-A/PE-A staining based flow cytometry (reference value: 1.89 to 3.49%); type: functional
AGS [30] = assay: Induction of apoptosis in human AGS cells assessed as early apoptotic cells at 5 uM measured after 48 hrs FITC-A/PE-A staining based flow cytometry (reference value: 1.77 to 2.91%); type: functional
MGC-803 [31] = assay: Induction of apoptosis in human MGC803 cells assessed as viable cells at 0.2 uM measured after 48 hrs FITC-A/PE-A staining based flow cytometry (reference value: 94.89 to 96.41%); type: functional; conditions: MGC-803, 48 h, read-out: Activity
MGC-803 [32] = assay: Induction of apoptosis in human MGC803 cells assessed as early apoptotic cells at 1 uM measured after 48 hrs FITC-A/PE-A staining based flow cytometry (reference value: 0.59 to 3.54%); type: functional
MGC-803 [33] = assay: Induction of apoptosis in human MGC803 cells assessed as early apoptotic cells at 0.5 uM measured after 48 hrs FITC-A/PE-A staining based flow cytometry (reference value: 0.59 to 3.54%); type: functional
AGS [34] = assay: Induction of apoptosis in human AGS cells assessed as necrotic cells at 5 uM measured after 48 hrs FITC-A/PE-A staining based flow cytometry (reference value: 1.35 to 2.69%); type: functional
MGC-803 [35] = assay: Cell cycle arrest in human MGC803 cells assessed as accumulation at G2/M-phase at 1 uM measured after 24 hrs by propidium iodide staining based flow cytometry (reference value: 22%); type: functional
AGS [36] = assay: Induction of apoptosis in human AGS cells assessed as early apoptotic cells at 0.5 uM measured after 48 hrs FITC-A/PE-A staining based flow cytometry (reference value: 1.77 to 2.91%); type: functional
AGS [37] = assay: Induction of apoptosis in human AGS cells measured after 48 hrs FITC-A/PE-A staining based flow cytometry; type: functional, cell-based
MGC-803 [38] = assay: Induction of apoptosis in human MGC803 cells assessed as viable cells at 1 uM measured after 48 hrs FITC-A/PE-A staining based flow cytometry (reference value: 94.89 to 96.41%); type: functional; conditions: MGC-803, 48 h, read-out: Activity
AGS [39] = assay: Induction of apoptosis in human AGS cells assessed as early apoptotic cells at 0.2 uM measured after 48 hrs FITC-A/PE-A staining based flow cytometry (reference value: 1.77 to 2.91%); type: functional
MGC-803 [40] = assay: Induction of apoptosis in human MGC803 cells assessed as late apoptotic cells at 0.5 uM measured after 48 hrs FITC-A/PE-A staining based flow cytometry (reference value: 0.9 to 2.18%); type: functional
AGS [41] = assay: Induction of apoptosis in human AGS cells assessed as late apoptotic cells at 0.5 uM measured after 48 hrs FITC-A/PE-A staining based flow cytometry (reference value: 1.89 to 3.49%); type: functional
MGC-803 [42] = assay: Cell cycle arrest in human MGC803 cells assessed as accumulation at G1-phase at 1 uM measured after 24 hrs by propidium iodide staining based flow cytometry (reference value: 45%); type: functional
AGS [43] = assay: Induction of apoptosis in human AGS cells assessed as viable cells at 1 uM measured after 48 hrs FITC-A/PE-A staining based flow cytometry (reference value: 92.05 to 93.85%); type: functional; conditions: read-out: Activity
MGC-803 [44] = assay: Induction of apoptosis in human MGC803 cells assessed as late apoptotic cells at 5 uM measured after 48 hrs FITC-A/PE-A staining based flow cytometry (reference value: 0.67 to 0.82%); type: functional
MGC-803 [45] = assay: Induction of apoptosis in human MGC803 cells assessed as late apoptotic cells at 0.2 uM measured after 48 hrs FITC-A/PE-A staining based flow cytometry (reference value: 0.9 to 2.18%); type: functional
MGC-803 [46] = assay: Induction of apoptosis in human MGC803 cells assessed as early apoptotic cells at 5 uM measured after 48 hrs FITC-A/PE-A staining based flow cytometry (reference value: 0.59 to 3.54%); type: functional

Compound: CCC(=O)C1=C2C3=CN(CC=C(C)C)C(/C=C/[C@@H](C)CC)=CC3=C(Cl)C(=O)[C@@]2(C)OC1=O
- pIC50 (MGC-803 [1]): 5.24
- pIC50 (AGS [2]): < 5.00

Compound: CC[C@H](C)/C=C/C1=CC2=C(Cl)C(=O)[C@@]3(C)OC(=O)C(C(=O)[C@@H](C)[C@@H](C)O)=C3C2=CN1C/C=C(\C)CCC=C(C)C
- Activity (MGC-803 [3]): 28%
- Activity (MGC-803 [4]): 4.06%
- Activity (MGC-803 [5]): Dose-dependent effect
- viability at 5 µM (AGS [6]): 8.93%
- viability at 0.5 µM (MGC-803 [7]): 91.3%
- Activity (MGC-803 [8]): 23%
- Activity (AGS [9]): 2.69%
- Activity (MGC-803 [10]): Dose-dependent effect
- Activity (AGS [11]): 3.36%
- Activity (MGC-803 [12]): 18.17%
- viability at 0.5 µM (AGS [13]): 88.2%
- Activity (MGC-803 [14]): 48%
- Activity (MGC-803 [15]): 48%
- viability at 5 µM (MGC-803 [16]): 20.1%
- Activity (MGC-803 [17]): 2.96%
- Activity (MGC-803 [18]): 6.01%
- Activity (MGC-803 [19]): 3.23%
- Activity (MGC-803 [20]): 32%
- Activity (MGC-803 [21]): 24%
- Activity (AGS [22]): 1.37%
- Activity (MGC-803 [23]): 5.03%
- Activity (AGS [24]): 35.16%
- viability at 0.2 µM (AGS [25]): 93.2%
- Activity (AGS [26]): 2.85%
- Activity (AGS [27]): 16.5%
- Activity (MGC-803 [28]): 30%
- Activity (AGS [29]): 86.77%
- Activity (AGS [30]): 1.86%
- viability at 0.2 µM (MGC-803 [31]): 90.7%
- pIC50 (MGC-803 [1]): 6.34
- Activity (MGC-803 [32]): 4.16%
- Activity (MGC-803 [33]): 2.65%
- Activity (AGS [34]): 2.44%
- Activity (MGC-803 [35]): 9.4%
- Activity (AGS [36]): 5.89%
- Activity (AGS [37]): Dose-dependent effect
- viability at 1 µM (MGC-803 [38]): 71.7%
- Activity (AGS [39]): 2.78%
- Activity (MGC-803 [40]): 2.85%
- pIC50 (AGS [2]): 6.21
- Activity (AGS [41]): 3.01%
- Activity (MGC-803 [42]): 58%
- viability at 1 µM (AGS [43]): 45%
- Activity (MGC-803 [44]): 68.63%
- Activity (MGC-803 [45]): 2.23%
- Activity (MGC-803 [46]): 6.2%

Compound: CC[C@H](C)/C=C/C1=CC2=C(Cl)C(=O)[C@@]3(C)OC(=O)C(C(=O)[C@@H](C)[C@@H](C)O)=C3C2=CO1 [CHAETOVIRIDIN A]
- pIC50 (MGC-803 [1]): < 5.00
- pIC50 (AGS [2]): < 5.00

Compound: CCC(=O)C1=C2C3=CN(C/C=C(\C)CCC=C(C)C)C(/C=C/[C@@H](C)CC)=CC3=C(Cl)C(=O)[C@@]2(C)OC1=O
- pIC50 (MGC-803 [1]): 5.66
- pIC50 (AGS [2]): 5.92

Compound: CC[C@H](C)/C=C/C1=CC2=C(Cl)C(=O)[C@@]3(C)OC(=O)C(C(=O)[C@@H](C)[C@@H](C)O)=C3C2=CN1CC=C(C)C
- pIC50 (MGC-803 [1]): 5.52
- pIC50 (AGS [2]): 5.54

Compound: CC[C@H](C)/C=C/C1=CC2=C(Cl)C(=O)[C@@]3(C)OC(=O)C(C(=O)[C@H](C)[C@@H](C)O)=C3C2=CN1CC=C(C)C
- pIC50 (MGC-803 [1]): 5.57
- pIC50 (AGS [2]): 5.19
